ChEMBL document CHEMBL4017532, “Multifunctional Hybrid Compounds Derived from 2-(2,5-Dioxopyrrolidin-1-yl)-3-methoxypropanamides with Anticonvulsant and Antinociceptive Properties” (J Med Chem, 2017)
The source made the active and inactive calls. The rule behind the calls is not given here.

Assays:
[1] = tested on: Mus musculus; assay: Anticonvulsant activity in Albino Swiss CD-1 mouse assessed as protection against 6 Hz current-induced seizure at 100 mg/kg, ip pretreated up to 0.5 hrs followed by 6 Hz current induction for 3 secs relative to control; type: functional
[2] = tested on: Mus musculus; assay: Anticonvulsant activity in Albino Swiss CD-1 mouse assessed as protection against maximal electroshock-induced seizures by measuring time to peak effect at 100 mg/kg, ip pretreated up to 2 hrs followed by 50 Hz current induction for […]; type: functional
[3] = tested on: Mus musculus; assay: Protection index, ratio of TD50 for neurotoxicity in ip dosed Albino Swiss CD-1 mouse to ED50 for ip dosed Albino Swiss CD-1 mouse model of 6 Hz-induced siezures
Summary of the method: (§1)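 Acute neurological toxicity after ip dosing (1% Tween 80 suspension) was assessed in the mouse chimney test. TD50 with 95% confidence limits was derived by probit analysis. Protective index is TD50 from the chimney test divided by ED50 from the MES, scPTZ or 6 Hz test.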

[4] = tested on: Mus musculus; assay: Anticonvulsant activity in Albino Swiss CD-1 mouse assessed as protection against 6 Hz current-induced seizure at 100 mg/kg, ip pretreated up to 2 hrs followed by 6 Hz current induction for 3 secs relative to control; type: functional
[5] = tested on: Mus musculus; assay: Anticonvulsant activity in Albino Swiss CD-1 mouse assessed as protection against maximal electroshock-induced seizures at 100 mg/kg, ip pretreated up to 2 hrs followed by 50 Hz current induction for […] relative to control; type: functional
[6] = Neurotoxicity in ip dosed Albino Swiss CD-1 mouse assessed as induction of motor impairment measured up to 60 secs by chimney test; type: toxicity, organism-based; conditions: in vivo; summary of the method: as §1
[7] = tested on: Mus musculus; assay: Anticonvulsant activity in ip dosed Albino Swiss CD-1 mouse assessed as protection against 32 mA current-induced seizure treated up to 2 hrs prior to 6-Hz current induction measured at time to peak effect; type: functional; conditions: Swiss CD-1, ip
[8] = tested on: Mus musculus; assay: Anticonvulsant activity in ip dosed Albino Swiss CD-1 mouse assessed as protection against maximal electroshock-induced seizures pretreated up to 2 hrs followed by 50 Hz current induction for […] measured at time to peak effect; type: functional; conditions: Swiss CD-1, ip
[9] = tested on: Liver; assay: Drug level in human liver microsomes treated with 1-{1-[4-(3-Chlorophenyl)piperazin-1-yl]-3-methoxy-1-oxopropan-2-yl}pyrrolidine-2,5-dione preincubated for 5 mins followed by NADPH addition measured after 2 hrs by LC-MS method; type: ADME, microsome
[10] = Retention time of the compound by LC-MS method
[11] = tested on: Liver; assay: Drug level in human liver microsomes treated with 1-{1-[4-(4-Trifluoromethylphenyl)piperazin-1-yl]-3-methoxy-1-oxopropan-2-yl}pyrrolidine-2,5-dione preincubated for 5 mins followed by NADPH addition measured after 2 hrs by LC-MS method; type: ADME, microsome
[12] = tested on: Mus musculus; assay: Anticonvulsant activity in Albino Swiss CD-1 mouse assessed as inhibition of pentylenetetrazole-induced seizures by measuring time to peak effect at 100 mg/kg, ip administered up to 2 hrs prior to PTZ induction measured for 30 mins; type: functional
[13] = tested on: Mus musculus; assay: Protection index, ratio of TD50 for neurotoxicity in ip dosed Albino Swiss CD-1 mouse to ED50 for ip dosed maximal electroshock induced seizure Albino Swiss CD-1 mouse; summary of the method: as §1
[14] = target: Cytochrome P450 3A4 (Homo sapiens, UniProt P08684); assay: Inhibition of human CYP3A4 assessed as reduction in luciferin-PPXE conversion to D-luciferin at 12.5 to 25 uM by luminescence assay; type: ADME
Chain of Cytochrome P450 3A4 (P08684 whole entry): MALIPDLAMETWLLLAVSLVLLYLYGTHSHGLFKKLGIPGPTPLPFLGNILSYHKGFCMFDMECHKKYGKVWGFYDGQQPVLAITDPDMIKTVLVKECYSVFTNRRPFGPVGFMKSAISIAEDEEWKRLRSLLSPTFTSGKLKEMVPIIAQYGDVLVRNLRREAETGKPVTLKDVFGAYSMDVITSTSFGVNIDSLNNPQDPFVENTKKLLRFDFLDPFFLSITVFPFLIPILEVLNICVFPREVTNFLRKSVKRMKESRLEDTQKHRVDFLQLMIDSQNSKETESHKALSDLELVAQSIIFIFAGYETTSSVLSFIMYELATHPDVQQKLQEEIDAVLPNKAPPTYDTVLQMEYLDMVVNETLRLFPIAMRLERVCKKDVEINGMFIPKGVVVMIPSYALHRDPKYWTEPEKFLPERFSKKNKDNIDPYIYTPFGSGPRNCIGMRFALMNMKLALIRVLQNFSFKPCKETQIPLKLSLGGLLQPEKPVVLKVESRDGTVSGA
Summary of the method: (§2)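 P450-Glo luminescence assays used recombinant human CYP3A4 or CYP2D6 with conversion of luciferin-PPXE to D-luciferin. Ketoconazole (CYP3A4) and quinidine (CYP2D6) served as reference inhibitors.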

[15] = tested on: Liver; assay: Drug level in human liver microsomes treated with 1-{1-[4-(3-Trifluoromethylphenyl)piperazin-1-yl]-3-methoxy-1-oxopropan-2-yl}pyrrolidine-2,5-dione preincubated for 5 mins followed by NADPH addition measured after 2 hrs by LC-MS method; type: ADME, microsome
[16] = target: Cytochrome P450 2D6 (Homo sapiens, UniProt P10635); assay: Inhibition of human CYP2D6 assessed as reduction in luciferin-PPXE conversion to D-luciferin at 12.5 to 25 uM by luminescence assay; type: ADME; summary of the method: as §2
Chain of Cytochrome P450 2D6 (P10635 whole entry): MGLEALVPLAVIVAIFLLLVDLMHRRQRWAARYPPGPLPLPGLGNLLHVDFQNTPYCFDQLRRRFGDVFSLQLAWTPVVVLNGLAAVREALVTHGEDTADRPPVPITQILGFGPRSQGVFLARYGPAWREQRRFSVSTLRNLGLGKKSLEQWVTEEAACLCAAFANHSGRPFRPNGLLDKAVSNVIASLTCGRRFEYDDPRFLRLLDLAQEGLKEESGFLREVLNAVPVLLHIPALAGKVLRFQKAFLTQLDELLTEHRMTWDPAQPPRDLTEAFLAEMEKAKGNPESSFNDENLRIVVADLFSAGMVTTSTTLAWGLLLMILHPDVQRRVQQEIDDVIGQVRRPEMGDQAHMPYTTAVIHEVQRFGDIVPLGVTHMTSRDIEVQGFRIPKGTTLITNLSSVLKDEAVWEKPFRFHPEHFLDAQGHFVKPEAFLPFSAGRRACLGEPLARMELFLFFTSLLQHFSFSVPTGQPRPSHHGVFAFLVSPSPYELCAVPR

[17] = tested on: Mus musculus; assay: Anticonvulsant activity in Albino Swiss CD-1 mouse assessed as inhibition of pentylenetetrazole-induced seizures at 100 mg/kg, ip administered up to 2 hrs prior to PTZ induction measured after 30 mins relative to control; type: functional; set-up: scale not given: the % may be the effect or the level left
[18] = tested on: Mus musculus; assay: Analgesic activity in Albino Swiss CD-1 mouse assessed as increase in pain response latency administered at 4 mg/kg, ip treated up to 90 mins prior to tet by hot plate assay; type: functional, organism-based
Summary of the method: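 Adult male Albino Swiss CD-1 mice (18−25 g), 6−12 per group, each used once. Drug given ip suspended in 1% aqueous Tween 80; vehicle controls received Tween 80. Mice were put back on the hot plate at 15, 30, 45, 60 and 90 min after dosing, and latency to pain reaction was recorded. Data are means ± SEM, analysed by ANOVA with post hoc tests.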

O=C(C(CO)N1C(=O)CCC1=O)N1CCN(c2cccc(C(F)(F)F)c2)CC1 (stereo not given)
Efficacy [1]: 50%

COCC(C(=O)N1CCN(c2cccc(C)c2)CC1)N1C(=O)CCC1=O (stereo not given)
Time [2]: 0.25 h | Ratio TD50/ED50 [3]: 4.5 | Activity [4]: <=75% | Activity [5]: <=75% | TD50 at 1 min [6]: 213 mg/kg | ED50 [7]: 47.7 mg/kg

COC[C@@H](C(=O)N1CCN(c2ccc(C(F)(F)F)cc2)CC1)N1C(=O)CCC1=O
Time [2]: 0.25 to 0.5 h | Ratio TD50/ED50 [3]: 5 - 6.4 | ED50 [8]: > 120 mg/kg | TD50 at 1 min [6]: 243 to 246 mg/kg | ED50 [7]: 37.9 to 49.2 mg/kg

COCC(C(=O)N1C=CN(c2cccc(Cl)c2)CC1)N1C(=O)CCC1=O (stereo not given)
Drug metabolism [9]: Metabolite_Detected | Retention time [10]: 6.04 min

COCC(C(=O)N1C=CN(c2ccc(C(F)(F)F)cc2)CC1)N1C(=O)CCC1=O (stereo not given)
Drug metabolism [11]: Metabolite_Detected | Retention time [10]: 6.23 min

CCC1(C)CC(=O)NC1=O (stereo not given) [ETHOSUXIMIDE]
Time [2]: 0.25 h | Ratio TD50/ED50 [3]: 3.2 | ED50 [8]: > 500 mg/kg | TD50 at 1 min [6]: 722 mg/kg | Time [12]: 0.25 h | ED50 [7]: 222 mg/kg

COC[C@@H](NC(C)=O)C(=O)NCc1ccccc1 [LACOSAMIDE]
Ratio TD50/ED50 [13]: 3.6 | Time [2]: 0.5 h | Ratio TD50/ED50 [3]: 5.3 | ED50 [8]: 9.4 mg/kg | TD50 at 1 min [6]: 33.7 mg/kg | ED50 [7]: 6.4 mg/kg

COCC(C(=O)N1CCN(c2cccc(OC)c2)CC1)N1C(=O)CCC1=O (stereo not given)
Time [2]: 0.25 h | Activity [4]: <=75% | ED50 [7]: > 100 mg/kg

COCC(C(=O)N1CCN(c2cccc(Cl)c2)CC1)N1C(=O)CCC1=O (stereo not given)
Ratio TD50/ED50 [13]: 2.4 - 2.6 | Time [2]: 0.25 to 0.5 h | inhibition (INH) [14]: Not Active | Ratio TD50/ED50 [3]: 6.9 - 7.3 | Activity [4]: <=75% | Activity [5]: <=75% | ED50 [8]: 79.7 to 87 mg/kg | TD50 at 1 min [6]: 192 to 226 mg/kg | Retention time [10]: 5.72 min | ED50 [7]: 26.1 to 32.7 mg/kg

COCC(C(=O)N1CCN(c2ccc(C)cc2)CC1)N1C(=O)CCC1=O (stereo not given)
Time [2]: 0.25 h | Ratio TD50/ED50 [3]: 9.6 | Activity [4]: <=75% | TD50 at 1 min [6]: 204 mg/kg | ED50 [7]: 21.1 mg/kg

CC[C@@H](C(N)=O)N1CCCC1=O [LEVETIRACETAM]
Time [2]: 1 h | Ratio TD50/ED50 [3]: >33.8 | ED50 [8]: > 500 mg/kg | TD50 at 1 min [6]: > 500 mg/kg

COCC(C(=O)N1C=CN(c2cccc(C(F)(F)F)c2)CC1)N1C(=O)CCC1=O (stereo not given)
Drug metabolism [15]: Metabolite_Detected | Retention time [10]: 6.33 min

COCC(C(=O)N1CCN(c2ccc(Cl)cc2)CC1)N1C(=O)CCC1=O (stereo not given)
Time [2]: 0.25 to 1 h | Ratio TD50/ED50 [3]: 2.4 - 4.6 | Activity [4]: <=75% | TD50 at 1 min [6]: 180 to 208 mg/kg | ED50 [7]: 45.5 to 77 mg/kg

COC[C@H](C(=O)N1CCN(c2ccc(C(F)(F)F)cc2)CC1)N1C(=O)CCC1=O
Ratio TD50/ED50 [13]: 1.9 - 2.1 | Time [2]: 0.25 to 1 h | Ratio TD50/ED50 [3]: 8 - 9.2 | ED50 [8]: 80.9 to 88.9 mg/kg | TD50 at 1 min [6]: 167 to 194 mg/kg | ED50 [7]: 21.1 to 22.1 mg/kg

COCC(C(=O)N1CCN(C)CC1)N1C(=O)CCC1=O (stereo not given)
Time [2]: 0.25 h | Ratio TD50/ED50 [3]: >7.3 | Activity [4]: <=75% | TD50 at 1 min [6]: > 500 mg/kg | ED50 [7]: 68.2 mg/kg

O=C(C(CO)N1C(=O)CCC1=O)N1CCN(c2ccc(C(F)(F)F)cc2)CC1 (stereo not given)
Efficacy [1]: 50%

COCC(C(=O)N1CCN(c2cccc(C(F)(F)F)c2)CC1)N1C(=O)CCC1=O (stereo not given)
inhibition (INH) [16]: Not Active | inhibition (INH) [14]: Not Active | Activity [17]: 50% | Activity [4]: <=75% | Retention time [10]: 6.08 min

CN1CC[C@]23c4c5ccc(O)c4O[C@H]2[C@@H](O)C=C[C@H]3[C@H]1C5
Activity [18]: Active

COCC(C(=O)N1CCN(c2cccc(Cl)c2Cl)CC1)N1C(=O)CCC1=O (stereo not given)
Time [2]: 0.25 to 0.5 h | Ratio TD50/ED50 [3]: 4.8 - 5.9 | Activity [4]: <=75% | TD50 at 1 min [6]: 224 to 261 mg/kg | ED50 [7]: 38 to 54.7 mg/kg

COCC(C(=O)N1CCN(c2ccc(F)cc2)CC1)N1C(=O)CCC1=O (stereo not given)
Time [2]: 0.25 h | Ratio TD50/ED50 [3]: 4.3 | Activity [4]: <=75% | TD50 at 1 min [6]: 306 mg/kg | ED50 [7]: 71.4 mg/kg
